Screening data deposited in PubChem BioAssay by Broad Institute.
GASC1 inh = inhibitors of GASC-1 (KDM4C) histone demethylase, primary screen, biochemical, single concentration HTS; Lysine-specific demethylase 4C (Homo sapiens), Q9H3R0; GST-KDM4C 2-372, H3K9me3 peptide, LANCE TR-FRET; inhibition, % at 12.5 µM; 96,000 tested, 0.15% active;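 active = mean replicate inhibition above about 25%, with at least 55% of replicates also reaching it, limit read from the data, passing the limit was not always enough; inconclusive = only one of those two conditions met; inactive = neither condition met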
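System: N-terminal GST-fused human GASC-1 (KDM4C) fragment, residues 2-372 / Amount: 10 nM GST-KDM4C in enzyme reaction / Also added: H3K9me3 peptide with Fe(II)/2OG / Times: 30 min demethylation and 1 h detection at room temperature / Signal: LANCE TR-FRET / Read-out basis: Fall in 671/618 emission ratio as inhibition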
IDH1 mut inh = inhibitors of IDH1 R132H reductase, primary screen, biochemical, plate reader, single point; Isocitrate dehydrogenase [NADP] cytoplasmic (Homo sapiens), O75874; diaphorase/resazurin fluorescence, 60 min; inhibition, % at 10 µM; 70,000 tested, 0.18% active; in the data active = inhibition above about 34%; inconclusive = no clear call, values can overlap the other calls; inactive = below about 11%
Target sequence (O75874 whole entry R132H): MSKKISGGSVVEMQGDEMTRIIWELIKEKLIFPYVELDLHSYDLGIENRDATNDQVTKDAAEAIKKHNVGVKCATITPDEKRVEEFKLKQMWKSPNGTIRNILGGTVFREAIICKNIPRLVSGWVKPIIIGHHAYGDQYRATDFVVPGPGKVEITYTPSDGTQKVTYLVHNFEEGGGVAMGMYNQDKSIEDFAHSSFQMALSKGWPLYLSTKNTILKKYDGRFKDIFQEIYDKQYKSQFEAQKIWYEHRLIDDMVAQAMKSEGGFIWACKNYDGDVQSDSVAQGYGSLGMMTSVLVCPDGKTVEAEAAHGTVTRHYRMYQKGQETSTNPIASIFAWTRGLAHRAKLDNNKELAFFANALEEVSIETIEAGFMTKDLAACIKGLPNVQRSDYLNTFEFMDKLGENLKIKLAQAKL
T cruzi growth-1 = T. cruzi intracellular proliferation inhibitors, primary screen, cell-based, beta-gal Tulahuen parasites, NIH3T3 host, luminescence | T. cruzi beta-gal in NIH3T3, GalScreen luminescence, 90 h | inhibition, % at 8.34 µM | 77,000 tested, 5.9% active;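 active = mean inhibition above about 93%, with at least 55% of replicates each passing it, limit read from the data, passing the limit was not always enough; inconclusive = only one of those two conditions holds; inactive = neither condition holds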
T cruzi growth-2 = T. cruzi intracellular proliferation inhibitors, confirmation, cell-based, NIH3T3 host, beta-gal parasite, luminescence, cherry-pick; inhibition, % at 8.35 µM; shares compounds with T cruzi growth-1; T. cruzi beta-gal in NIH3T3, GalScreen luminescence, 90 h; 5,600 tested, 72% active;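 active = mean replicate inhibition above about 95% and at least 55% of replicates individually reaching it, limit read from the data; inconclusive = only one of the two criteria is met; inactive = neither criterion is met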
T cruzi growth-3 = inhibitors of intracellular T. cruzi replication, confirmation, NIH3T3 host cells, beta-gal parasites, cherry-pick, set 2; inhibition, % at 2.09 µM; 5,600 tested, 21% active; T. cruzi beta-gal in NIH3T3, GalScreen luminescence, 90 h; shares compounds with T cruzi growth-1;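 active = mean inhibition above about 95%, with at least 55% of replicates also reaching it, limit read from the data; inconclusive = meets just one of the two conditions; inactive = meets neither condition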
NIH3T3 tox = cytotoxicity in mouse NIH/3T3 fibroblasts, confirmation, cytotoxicity control for T. cruzi proliferation inhibitor project, cell-based, cherry-pick, single point. cytotoxicity (signal decrease), % at 8.35 µM. AID 651742, 2012. shares compounds with T cruzi growth-1. NIH/3T3 viability, CellTiter-Glo ATP luminescence, 90 h. 5,600 tested, 14% active;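 active = mean signal decrease across replicates above about 35% based on untreated-well scatter, with enough replicates individually passing, limit read from the data; inconclusive = no rule stated though some were filed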
3T3 cytotox 2 = NIH/3T3 fibroblast cytotoxicity, confirmation, cytotoxicity control, cell-based, cherry-pick, single point, set 2 | shares compounds with T cruzi growth-1 | NIH/3T3 viability, CellTiter-Glo ATP luminescence, 90 h | inhibition, % at 24.9 µM | 5,600 tested, 56% active | AID 651744, 2012;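 active = mean loss of cell viability signal at or above a set limit, and enough replicates individually reaching it; inconclusive = meets only the mean limit or only the replicate share; inactive = meets neither condition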
Numbers stand for hits; . = inactive; ? = inconclusive; / = no result shown; ! = not confirmed by another sample. Many of the other results were omitted from the sample, so hits are more common in it than they were.

SMILES	GASC1 inh	IDH1 mut inh	T cruzi growth-1	T cruzi growth-2	T cruzi growth-3	NIH3T3 tox	3T3 cytotox 2
C[C@@H]1CCCCO[C@H](CN(C)S(=O)(=O)c2ccc(Cl)cc2)[C@@H](C)CN([C@@H](C)CO)C(=O)c2cc(N(C)C)ccc2O1	.	.	100	111	.	.	.
COCC(=O)N1[C@@H](C#N)[C@H](c2ccc(C#Cc3ccccc3F)cc2)[C@@H]1CO	.	/	100.5	103.1	.	.	.
O=S(=O)(Cc1ccccc1)N1CCCCN2[C@@H](CO)[C@H](c3ccc(-c4cncnc4)cc3)[C@@H]2C1	.	/	.	/	/	/	/
COc1ccc(-c2cc(C)nc(SCC(=O)Nc3ccccc3F)n2)cc1	/	.	/	/	/	/	/
Cc1noc(C)c1S(=O)(=O)Nc1ccc2c(c1)C(=O)N([C@@H](C)CO)C[C@@H](C)[C@@H](CN(C)C(=O)Nc1ccc(C(F)(F)F)cc1)OCCCC[C@@H](C)O2	.	/	?	96	102	.	?
CSc1cccc(NC(=O)CSc2nnc(-c3cccc(C)c3)o2)c1	/	.	/	/	/	/	/
O=C(C[C@H]1C[C@H]2c3cc(NC(=O)NC4CCCC4)ccc3O[C@H]2[C@H](CO)O1)NCc1ccccc1	.	.	.	/	/	/	/
C[C@@H]1CN([C@H](C)CO)C(=O)c2cc(C#Cc3ccccc3F)cnc2O[C@H]1CN(C)C(=O)Cc1ccncc1	.	/	.	/	/	/	/
C[C@H]1CN([C@@H](C)CO)C(=O)c2cc(NC(=O)NC3CCCCC3)ccc2O[C@@H]1CN(C)Cc1ccccc1	.	.	.	/	/	/	/
COc1ccc(C)cc1S(=O)(=O)NCCO	/	.	/	/	/	/	/
C[C@H](CO)N1C[C@H](C)[C@H](CN(C)C(=O)Nc2cccc3ccccc23)Oc2ncc(-c3cccc(F)c3)cc2C1=O	.	.	/	/	/	/	/
C[C@H]1CCCCO[C@@H](CN(C)C(=O)Nc2ccc(C(F)(F)F)cc2)[C@@H](C)CN([C@@H](C)CO)C(=O)c2cc(NC(=O)Nc3cccc4ccccc34)ccc2O1	.	.	.	/	/	/	/
O=C(Cc1ccccc1)N1CC[C@H]2[C@H](CO)Nc3ccc(-c4ccccc4)cc3[C@H]21	.	/	?	105	.	.	.
CC(C)NC(=O)N(C)C[C@@H]1Oc2cc(-c3ccncc3)ccc2S(=O)(=O)N([C@@H](C)CO)C[C@H]1C	.	.	110.9	.	.	.	.
O=C(C[C@H]1C[C@@H]2c3cc(NC(=O)CC4CC4)ccc3O[C@@H]2[C@@H](CO)O1)NCc1ccc(-c2ccccc2)cc1	.	.	.	/	/	/	/
COCCNc1ncnc2c1oc1ccccc12	/	.	/	/	/	/	/
COC(=O)c1ccccc1NC(=O)C(C)Oc1ccc2c(C)cc(=O)oc2c1 (centres undefined)	/	.	/	/	/	/	/
COc1ccc(S(=O)(=O)N2CCC3(CC2)CN(C(=O)c2cccnc2)[C@@H](CO)c2c3c3ccc(OC)cc3n2C)cc1	.	/	/	/	/	/	/
COc1cccc(S(=O)(=O)N(C)C[C@H]2Oc3ncc(C#CC(C)C)cc3C(=O)N([C@H](C)CO)C[C@H]2C)c1	.	/	.	/	/	/	/
Cn1c(SCc2nc3ccccc3c(=O)[nH]2)nnc1-c1cc2cc(Br)ccc2o1	/	.	/	/	/	/	/
CCCC#Cc1ccc([C@H]2[C@H]3CN(Cc4ccncc4)CCCCN3[C@H]2CO)cc1	.	/	95	105	.	42	81
COc1ccccc1-c1ccc2c(c1)O[C@@H](CN(C)C(C)=O)[C@H](C)CN([C@H](C)CO)S2(=O)=O	.	.	.	/	/	/	/
COc1ccc(C#Cc2ccc([C@@H]3[C@@H](CO)N4CCCCN(S(=O)(=O)c5ccccc5)C[C@H]34)cc2)cc1	.	/	.	/	/	/	/
C[C@H](CO)N1C[C@H](C)[C@@H](CN(C)C(=O)Nc2ccc(C(F)(F)F)cc2)Oc2c(NC(=O)c3nc4ccccc4s3)cccc2C1=O	.	.	92	.	.	.	64
